Measurements collected from several papers.
Protocols differ between the studies behind these lines.
Target: Mitogen-activated protein kinase 15 (MAPK15, Homo sapiens, UniProt Q8TD08)
Sequence (Q8TD08 1-544, as in one of the studies): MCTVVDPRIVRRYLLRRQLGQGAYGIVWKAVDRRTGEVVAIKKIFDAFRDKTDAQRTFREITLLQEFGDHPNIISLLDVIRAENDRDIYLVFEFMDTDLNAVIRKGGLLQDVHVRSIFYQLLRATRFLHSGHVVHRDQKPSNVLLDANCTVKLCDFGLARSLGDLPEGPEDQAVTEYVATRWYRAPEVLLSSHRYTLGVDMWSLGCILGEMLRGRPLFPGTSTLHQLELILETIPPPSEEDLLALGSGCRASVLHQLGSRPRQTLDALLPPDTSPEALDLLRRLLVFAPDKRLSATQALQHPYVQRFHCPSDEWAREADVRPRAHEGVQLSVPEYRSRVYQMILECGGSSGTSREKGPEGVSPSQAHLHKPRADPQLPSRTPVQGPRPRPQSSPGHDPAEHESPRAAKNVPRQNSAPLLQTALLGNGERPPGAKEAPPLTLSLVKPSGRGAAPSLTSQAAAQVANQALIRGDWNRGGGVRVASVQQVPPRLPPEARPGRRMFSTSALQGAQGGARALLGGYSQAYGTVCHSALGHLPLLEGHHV

| Structure (SMILES) | effect on | action | method | tested at | measurement | result |
| --- | --- | --- | --- | --- | --- | --- |
| Nc1nc(Nc2ccc(S(N)(=O)=O)cc2)sc1C(=O)c1ccccc1[N+](=O)[O-] | enzyme activity | inhibitor | – | 0.1 µM | inhibition | 73 to 75% |
| CC(C)(C)C(=O)c1sc(NC2CCCCC2)nc1N | enzyme activity | inhibitor | – | 10 µM | remaining activity | 43% |
| FC(F)c1nc2ccccc2n1-c1nc(N2CCOCC2)nc(N2CCOCC2)n1 | enzyme activity | inhibitor | – | 10 µM | remaining activity | 92% |
| Cc1nccc(COC(=O)N2C[C@@H]3[C@@H](CNC(=O)c4ccc5[nH]nnc5c4)[C@@H]3C2)n1 | cell-free assay | – | competition with immobilised ligand | 1 µM | remaining binding | 100% |
| COc1cc(/C=C/C(=O)CC(=O)/C=C/c2ccc(O)c(OC)c2)ccc1O | enzyme activity | inhibitor | – | 1 µM | activity vs control | 77% |
| C[C@@]1(Cc2ccc(C#N)cc2)C(=O)N(c2cc(Cl)cc(Cl)c2)c2ncc(C(=O)NC3(c4nc(C5CCC5)no4)CC3)n21 | cell-free assay | – | competition with immobilised ligand | 1 µM | remaining binding | 100% |
| CC(C)(C)c1nc2c(s1)c1nc(N)ncc1c1ccc(NS(=O)(=O)c3c(F)cccc3F)c(F)c12 | enzyme activity | inhibitor | radiometric | 1 µM | remaining activity | 81% |
| Cc1c[nH]c2nccc(Oc3c(F)cc(Nc4cc(Cl)nc(N)n4)cc3F)c12 | cell-free assay | – | competition with immobilised ligand | 0.1 µM | remaining binding | 100% |
| Cn1cnc(Br)c1C1=CN(c2ncnc3[nH]cnc23)CCS1 | enzyme activity | inhibitor | radiometric | 2 µM | inhibition | 80.2% |
| Oc1cccc(-c2nc(N3CCOCC3)c3oc4ncccc4c3n2)c1 | enzyme activity | inhibitor | – | 10 µM | remaining activity | 87% |
| O=C(Nc1cnn(-c2csc(C(=O)NC3COC3)c2)c1)Nc1c(F)cccc1Cl | enzyme activity | inhibitor | – | 5 µM | remaining activity | 108% |
| O=C(Nc1cccnn1)N1CCC(=Cc2cccc(Oc3ccc(C(F)(F)F)cn3)c2)CC1 | cell-free assay | – | competition with immobilised ligand | 1 µM | remaining binding | 83% |
| Nc1nc(NC2CCCCC2)sc1C(=O)c1ccccc1 | enzyme activity | inhibitor | – | 10 µM | remaining activity | 18% |
| FC(F)(F)Oc1cccc(-c2cnc3ccc(-c4ccncc4)nn23)c1 | enzyme activity | inhibitor | radiometric | 5 µM | activity vs control | 17% |
